Measurements from PubChem BioAssay.
Records with an inconclusive call do not appear. The source made the active and inactive calls.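 Rule for the calls, unless noted: active = viability increase at or above a cutoff of the median across tested compounds plus 3 SD (cut at about 8.5% in these data, passing the limit was not always enough); inconclusive = some gains above the cutoff, reason not given; inactive = the rest.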

Key:
[1] = OD615 S. cerevisiae growth inhibition, permissive medium, pilot counter-assay, permissive growth control for S. cerevisiae lifespan shortening project (AID 705;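 active = growth inhibition above 25% in both replicates, a cutoff set 3 SD above the mean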); conditions: OD615, 24 h, at 10 µM, active compounds read high
Outline: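 System – S. cerevisiae with engineered DeaD lifespan system · Buffer or medium – SC raffinose/galactose permissive medium · Schedule – cells pre-grown 4 h, then 24 h compound exposure, 30 °C humidified · Technique – culture turbidity as optical density at 615 nm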

[2] = Restrictive medium S. cerevisiae growth inhibition, OD615, pilot screen of yeast lifespan reduction project, restrictive growth control (AID 706;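 active = growth inhibition above a set limit, 3 SD over mean compound inhibition, in both replicates, cut at about 43% in these data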;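 note: modified DeaD lifespan yeast strain shifted to restrictive glucose medium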); conditions: OD615, 48 h, at 10 µM, active compounds read high
Outline: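 Material: engineered S. cerevisiae DeaD strain / Medium: glucose-based CSMM-D restrictive medium / Compound: single dose of 10 µM compound final, 0.25% DMSO / Timing: 4 h pre-incubation, 48 h exposure at 30 °C / Technique: OD615 absorbance reading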

[3] = viability gain of MRP-1-high H69AR cells under doxorubicin, pilot screen, MRP-1 activator project, CellTiter-Glo, duplicate (AID 807); conditions: H69AR viability with doxorubicin, CellTiter-Glo luminescence; at 10 µM; active compounds read high;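 note: compound pretreatment 18-22 h then 72 h combined with doxorubicin; 0% = doxorubicin alone and 100% = vehicle without doxorubicin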
[4] = growth suppression of beta-catenin knockout HCT116, pilot screen, human colon tumor cells (AID 823;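 active = cell viability at or below a set limit in both duplicate runs, the limit being the all-compound median minus 4 SD, cut at about 23% in these data, passing the limit was not always enough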;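 note: 0% = wells killed by 20 µM Hyamine and 100% = untreated DMSO cell wells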); conditions: CellTiter-Glo, 60 h, at 10 µM, active compounds read low
[5] = growth suppression of PTEN-deleted HCT116, pilot screen, cell-based, HCT116 clonal line, CellTiter-Glo (AID 824;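 active = viability at or below 27.92% in each of two runs, the all-compound median minus 4 SD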;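 note: 0% = 20 µM Hyamine control and 100% = vehicle cell control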); conditions: 60 h, at 10 µM, active compounds read low
[6] = inhibitors of the yeast RAM network, pilot screen, dse1pr::URA3 reporter, 5-FOA selection (AID 869;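 active = inhibition over a set limit, the all-compound mean plus 3 SD, in both replicate runs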;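 note: 0% = DMSO wells with no growth and 100% = 10 µM 1-NA-PP1 with full growth; RAM network block rescues cells from 5-FOA so hits raise OD615 growth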); conditions: S. cerevisiae dse1pr::URA3 5-FOA growth, OD615, 2 d; at 10 µM; active compounds read high; strain carries analog-sensitive mutant Cbk1 kinase
[7] = RAM signaling pathway blockade in yeast – S. cerevisiae, Pdr1DBD-CYC8 efflux-inhibited sensitized strain, primary screen (AID 1298;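 active = RAM network inhibition above 8.4% in each of two replicates, 3 SD over the compound average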;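 note: 0% = DMSO untreated cells without growth and 100% = 10 µM 1-NA-PP1 full growth; higher means more yeast growth rescued from 5-FOA killing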); conditions: S. cerevisiae cbk1-as DSE1-URA3 strain, 5-FOA growth OD615, 2 d; at 50 µM; active compounds read high

COc1ccc(S(=O)(=O)Cc2ccc(C(=O)NC3CC3)o2)cc1
inactive: growth inhibition [1] 1.37% | growth inhibition [2] -4.7% | viability increase [3] -3.02% | viability [4] 75.5% | viability [5] 87.9% | inhibition [6] 0.85% | RAM network inhibition [7] 2.57%

Cc1ccccc1-n1nc(C(=O)O)c(C)c(C#N)c1=O
inactive: growth inhibition [1] -3.86% | growth inhibition [2] -6.29% | viability increase [3] -0.28% | viability [4] 97.8% | viability [5] 98.6% | inhibition [6] 2.41% | RAM network inhibition [7] 3.52%

Cc1ccccc1N1C(=O)c2sc3nc4c(c(=O)n3c2C1=O)CCC4
inactive: growth inhibition [1] 4.62% | growth inhibition [2] 25.2% | viability increase [3] -4.72% | viability [4] 97% | viability [5] 96.8% | inhibition [6] 1.5% | RAM network inhibition [7] 2.56%

CCN(CC)S(=O)(=O)c1ccc(Cl)c(C(=O)Nc2nnc(C)s2)c1
inactive: growth inhibition [1] -6.93% | growth inhibition [2] 1.45% | viability increase [3] 0.43% | viability [4] 93.1% | viability [5] 95.7% | inhibition [6] -0.08% | RAM network inhibition [7] 4.33%

CCOC(=O)N1CCC(NC(=O)C2CCN(Cc3nc(-c4ccc(CC)cc4)oc3C)CC2)CC1
inactive: growth inhibition [1] -8.25% | growth inhibition [2] -7.78% | viability increase [3] -1.2% | viability [4] 84.2% | viability [5] 85.9% | inhibition [6] 0.435% | RAM network inhibition [7] 0.29%

O=C(CCCCC(=O)N1CCN(c2ccccc2)CC1)N1CCN(c2ccccc2)CC1
inactive: growth inhibition [1] -2.23% | growth inhibition [2] 8.9% | viability increase [3] 0.82% | viability [4] 94.6% | viability [5] 86% | inhibition [6] 1.74% | RAM network inhibition [7] -0.46%

CCOC(=O)CSc1nnc(CSc2nc(N)c3c(C)c(C)sc3n2)n1-c1ccccc1
inactive: growth inhibition [1] 14.1% | viability increase [3] -2.13% | viability [4] 94.8% | viability [5] 96.2% | inhibition [6] 0.985% | RAM network inhibition [7] 5.21%
active: growth inhibition [2] 53.5%

Cc1ccn2cc(-c3ccc(S(=O)(=O)N4CCOCC4)cc3)nc2c1
inactive: growth inhibition [1] -2.96% | growth inhibition [2] 6.53% | viability increase [3] 2.12% | viability [4] 106% | viability [5] 102% | inhibition [6] 1.6% | RAM network inhibition [7] 1.79%

C=CCN(C1CCCCC1)S(=O)(=O)c1ccc2c(c1)oc(=O)n2C
inactive: growth inhibition [1] -16.7% | growth inhibition [2] -11.6% | viability increase [3] -4.14% | viability [4] 86.5% | viability [5] 80.4% | inhibition [6] 2.28% | RAM network inhibition [7] 6%

Cc1ccc(N(C)C(=O)N2CCN(S(=O)(=O)c3ccc(C)cc3)CC2)cc1
inactive: growth inhibition [1] -1.22% | growth inhibition [2] -7.74% | viability increase [3] -1.03% | viability [4] 93.7% | viability [5] 96.6% | inhibition [6] 0.215% | RAM network inhibition [7] 6.2%

CCC1CCCCN1C(=O)CSc1nnc(-c2ccc(Cl)cc2)o1 (stereo not given)
inactive: growth inhibition [1] 0.365% | growth inhibition [2] -5.16% | viability increase [3] 0.28% | viability [4] 87% | viability [5] 90.9% | inhibition [6] 1.89% | RAM network inhibition [7] 5.69%

O=C(Nc1c(F)cc(F)cc1Br)c1cc(-c2ccc(O)cc2)on1
inactive: growth inhibition [1] -17.7% | growth inhibition [2] 5.22% | viability increase [3] -4.92% | viability [4] 92% | viability [5] 85.4% | inhibition [6] 0.53% | RAM network inhibition [7] -0.21%

O=C(CSc1nnc(C2COc3ccccc3O2)o1)N1CCCCC1 (stereo not given)
inactive: growth inhibition [1] -7.62% | growth inhibition [2] 2.56% | viability increase [3] -0.36% | viability [4] 98.7% | viability [5] 105% | inhibition [6] -0.035% | RAM network inhibition [7] 0.97%

CC(=O)c1c(C)cc(C)c(CSc2nc(C)cc(=O)[nH]2)c1C
inactive: growth inhibition [1] 2.49% | growth inhibition [2] 19.8% | viability increase [3] 0.08% | viability [4] 83% | viability [5] 74.2% | inhibition [6] 0.245% | RAM network inhibition [7] 2.49%

CC1CCN(CC(=O)N2c3ccccc3CCc3ccccc32)CC1
inactive: growth inhibition [1] -14.5% | growth inhibition [2] -19.2% | viability increase [3] -1.57% | viability [4] 87.5% | viability [5] 90% | inhibition [6] 4.08% | RAM network inhibition [7] 4.24%

COC(=O)c1ccc(N=c2sc(C(=O)OC)cc(=O)n2C)cc1
inactive: growth inhibition [1] -4.13% | growth inhibition [2] -3.27% | viability increase [3] -5.93% | viability [4] 71.2% | viability [5] 62.5% | inhibition [6] 0.495% | RAM network inhibition [7] 3.85%

O=C(Cc1cccs1)N(Cc1ccco1)C1(C(=O)NC2CCCC2)CCCCC1
inactive: growth inhibition [1] -6.91% | growth inhibition [2] -9.26% | viability increase [3] -5.17% | viability [4] 66.5% | viability [5] 67.1% | inhibition [6] 0.86% | RAM network inhibition [7] 6.21%

COc1ccc(C2C(C(=O)Nc3ccc(F)cc3)=C(C)Nc3nc(CCCO)nn32)cc1 (stereo not given)
inactive: growth inhibition [1] -0.24% | growth inhibition [2] -1.29% | viability increase [3] -1.2% | viability [4] 96.6% | viability [5] 100% | inhibition [6] 0.24% | RAM network inhibition [7] 0.37%

Cc1noc(C)c1S(=O)(=O)N(CC(=O)N1CCc2ccccc21)c1ccc(C(C)C)cc1
inactive: growth inhibition [1] -4.56% | growth inhibition [2] -7.38% | viability increase [3] -5.04% | viability [4] 86.7% | viability [5] 82.5% | inhibition [6] 1.3% | RAM network inhibition [7] 5.36%

CCOC(=O)c1sc(NC(=O)COC(=O)c2ccco2)nc1C
inactive: growth inhibition [1] 4.37% | growth inhibition [2] -12.7% | viability increase [3] -6.43% | viability [4] 87.7% | viability [5] 89.6% | inhibition [6] 1.39% | RAM network inhibition [7] 4.87%

Cc1nnc(SCCn2c(N3CCCC(C)C3)nc3c2c(=O)n(C)c(=O)n3C)s1 (stereo not given)
inactive: growth inhibition [1] -11.4% | growth inhibition [2] -13.6% | viability increase [3] -3.23% | viability [4] 94.2% | viability [5] 97.2% | inhibition [6] 2.31% | RAM network inhibition [7] 1.84%

Cc1cc(Oc2ccccc2)nc2ccc(O)cc12
inactive: growth inhibition [1] -1.63% | growth inhibition [2] 3.26% | viability increase [3] -5.89% | viability [4] 89.9% | viability [5] 80.2% | inhibition [6] 1.14% | RAM network inhibition [7] -0.04%

COc1ccc(NC(=O)C(c2ccc(C)cc2)N(C)C(=O)c2cnccn2)cc1 (stereo not given)
inactive: growth inhibition [1] 1.81% | growth inhibition [2] 1.4% | viability increase [3] -1.03% | viability [4] 89.6% | viability [5] 95.6% | inhibition [6] -0.145% | RAM network inhibition [7] 0.06%

CCOC(=O)C1C(=O)N(C(=O)c2cncc(Br)c2)CC1c1ccccc1 (stereo not given)
inactive: growth inhibition [1] -0.835% | growth inhibition [2] 8.88% | viability increase [3] -0.37% | viability [4] 101% | viability [5] 106% | inhibition [6] 0.985% | RAM network inhibition [7] 9.56%

COC(=O)Nc1c(C(=O)OC)cc(OC)c(OC)c1OC
inactive: growth inhibition [1] -3.62% | growth inhibition [2] -6.57% | viability increase [3] -2.87% | viability [4] 94.7% | viability [5] 97.4% | inhibition [6] -0.495% | RAM network inhibition [7] 4.86%

COCCNC(=O)c1cc(-c2ccccc2OC)on1
inactive: growth inhibition [1] 5.14% | growth inhibition [2] 11.4% | viability increase [3] -5.78% | viability [4] 62.3% | viability [5] 55.5% | inhibition [6] -0.05% | RAM network inhibition [7] 2.09%

CCN(CC)S(=O)(=O)c1cc(C(=O)Oc2ccccc2OC)ccc1OC
inactive: growth inhibition [1] 4.58% | growth inhibition [2] 2.38% | viability increase [3] -0.11% | viability [4] 86.1% | viability [5] 85.6% | inhibition [6] 1.38% | RAM network inhibition [7] 3.93%

COc1ccccc1C1NC(=O)NC(C)=C1C(=O)Nc1cccc(C)c1C (stereo not given)
inactive: growth inhibition [1] -5.33% | growth inhibition [2] -10.3% | viability increase [3] -1.32% | viability [4] 105% | viability [5] 102% | inhibition [6] 0.77% | RAM network inhibition [7] -1.38%

CCSc1nnc(Cc2cc(=O)[nH]c(=O)[nH]2)n1-c1ccc(F)cc1
inactive: growth inhibition [1] -5.83% | growth inhibition [2] -10.5% | viability increase [3] 0.38% | viability [4] 104% | viability [5] 100% | inhibition [6] 0.9% | RAM network inhibition [7] 1.04%

CC1Cc2nc(SCC(=O)Nc3ccc4c(c3)OCO4)n(CCc3ccccc3)c(=O)c2S1 (stereo not given)
inactive: growth inhibition [1] -14% | growth inhibition [2] -23.8% | viability increase [3] -2.89% | viability [4] 94.4% | viability [5] 87.1% | inhibition [6] 2.35% | RAM network inhibition [7] 7.17%

Cn1c(=O)c2c(nc(SCCNS(=O)(=O)c3ccccc3)n2C)n(C)c1=O
inactive: growth inhibition [1] -20.6% | growth inhibition [2] -16.3% | viability increase [3] -3.87% | viability [4] 101% | viability [5] 99% | inhibition [6] 1.46% | RAM network inhibition [7] 7.66%

O=C1NCCCC1C(=O)NCCNC(=O)C(F)(F)F (stereo not given)
inactive: growth inhibition [1] -4.04% | growth inhibition [2] -0.705% | viability increase [3] -1.47% | viability [4] 101% | viability [5] 94.7% | inhibition [6] 0.3% | RAM network inhibition [7] 4.25%

CCOC(=O)N1CCC(NC(=O)c2cc3c(-c4ccccc4F)nn(C)c3s2)CC1
inactive: growth inhibition [1] -7.38% | growth inhibition [2] -13.5% | viability increase [3] -3.97% | viability [4] 75.6% | viability [5] 84.2% | inhibition [6] 1.74% | RAM network inhibition [7] 0.42%

CCCC(=O)NC(C)c1nc2ccccc2n1C(C)C (stereo not given)
inactive: growth inhibition [1] -10.7% | growth inhibition [2] -16.6% | viability increase [3] 0.47% | viability [4] 97.5% | viability [5] 91.2% | inhibition [6] 0.475% | RAM network inhibition [7] 2.52%

CCCCN(C)C(=O)C(Cc1ccccc1)NS(=O)(=O)c1ccc2c(c1)CCC(=O)N2 (stereo not given)
inactive: growth inhibition [1] -18.6% | growth inhibition [2] -11.7% | viability increase [3] -2.47% | viability [4] 89.5% | viability [5] 90.2% | inhibition [6] 1.44% | RAM network inhibition [7] 6.27%
